In assay [1] the target is T1, Melanin-concentrating hormone receptor 1 (Homo sapiens, UniProt Q99705). Description: Displacement of [I125I]MCH from human MCH1 receptor expressed in CHO cells by scintillation counting. It counts as cell-based. In outline: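 SPA competition on membranes of CHO cells stably expressing human MCH1, premixed with WGA-PVT beads (0.25 mg/well). Test compound was added at increasing concentrations with [125I]-MCH in HEPES pH 7.4 buffer containing CaCl2, MgCl2 and 0.2% BSA, incubated 2 h at room temperature, then scintillation-counted. Phe-(D)Tyr-MCH served as reference ligand; IC50 came from sigmoidal dose-response fits.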
T1 sequence (Q99705 whole entry): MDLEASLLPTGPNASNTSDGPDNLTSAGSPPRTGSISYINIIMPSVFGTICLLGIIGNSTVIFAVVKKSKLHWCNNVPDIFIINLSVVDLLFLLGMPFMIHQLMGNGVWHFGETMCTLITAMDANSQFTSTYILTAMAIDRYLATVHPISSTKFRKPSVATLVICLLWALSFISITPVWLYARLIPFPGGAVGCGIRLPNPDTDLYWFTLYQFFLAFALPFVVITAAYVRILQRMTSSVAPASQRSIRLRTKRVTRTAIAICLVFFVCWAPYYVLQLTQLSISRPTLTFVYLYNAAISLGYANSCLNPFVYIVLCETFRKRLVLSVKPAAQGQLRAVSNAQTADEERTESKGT

In assay [2] the target is Somatostatin receptor type 4 (Homo sapiens, UniProt P31391). Description: Displacement of [125I]iodotyrosyl from human SST4 receptor expressed in CHO cells. Type of assay: cell-based. In outline:
(§1)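 Membranes from CHO cells stably expressing cloned human sst1–5 were used at 2 µg protein/well (sst1), 0.2 (sst2) or 0.7 (sst3, sst4, sst5). After GF/B filtration, bound label was counted. Nonspecific binding used 1 µM SST28; Ki came from single-site fits with known Kd; tested once in duplicate.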

The target in assay [3] is Somatostatin receptor type 1 (Homo sapiens, UniProt P30872). Description: Displacement of [125I]iodotyrosyl from human SST1 receptor expressed in CHO cells. It counts as cell-based. In outline: as §1
Chain of Somatostatin receptor type 1 (P30872 whole entry): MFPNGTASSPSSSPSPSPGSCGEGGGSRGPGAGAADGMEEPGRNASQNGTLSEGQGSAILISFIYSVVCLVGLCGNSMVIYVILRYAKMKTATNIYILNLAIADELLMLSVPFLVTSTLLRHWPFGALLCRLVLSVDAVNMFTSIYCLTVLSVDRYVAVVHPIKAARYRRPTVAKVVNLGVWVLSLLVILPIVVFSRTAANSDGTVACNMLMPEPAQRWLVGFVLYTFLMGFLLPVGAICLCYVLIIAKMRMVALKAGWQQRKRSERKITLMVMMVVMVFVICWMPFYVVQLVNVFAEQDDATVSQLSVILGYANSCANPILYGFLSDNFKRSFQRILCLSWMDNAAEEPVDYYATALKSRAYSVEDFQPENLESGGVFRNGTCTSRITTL
(Loss of bound radioactivity is the signal in a displacement assay; it reports binding, not function.)

Assay [4] addresses Somatostatin receptor type 2 (Homo sapiens, UniProt P30874). The assay can be described thus: Displacement of [125I]iodotyrosyl from human SST2 receptor expressed in CHO cells. It counts as cell-based. In short, it runs like this: as §1
Assay [5] addresses Somatostatin receptor type 3 (Homo sapiens, UniProt P32745). The assay can be described thus: Displacement of [125I]iodotyrosyl from human SST3 receptor expressed in CHO cells. Type of assay: cell-based. In outline:
as §1

Assay [6] addresses Somatostatin receptor type 5 (Homo sapiens, UniProt P35346). The assay can be described thus: Displacement of [125I]iodotyrosyl from human SST5 receptor expressed in CHO cells. It counts as cell-based. In short, it runs like this:
as §1

Assay [7] addresses T1, Melanin-concentrating hormone receptor 1. Description: Displacement of [I125I]MCH from human MCH1 receptor expressed in CHO cells (empty) by scintillation counting. As to conditions: 3 uM.

Chain of Somatostatin receptor type 2 (P30874 whole entry): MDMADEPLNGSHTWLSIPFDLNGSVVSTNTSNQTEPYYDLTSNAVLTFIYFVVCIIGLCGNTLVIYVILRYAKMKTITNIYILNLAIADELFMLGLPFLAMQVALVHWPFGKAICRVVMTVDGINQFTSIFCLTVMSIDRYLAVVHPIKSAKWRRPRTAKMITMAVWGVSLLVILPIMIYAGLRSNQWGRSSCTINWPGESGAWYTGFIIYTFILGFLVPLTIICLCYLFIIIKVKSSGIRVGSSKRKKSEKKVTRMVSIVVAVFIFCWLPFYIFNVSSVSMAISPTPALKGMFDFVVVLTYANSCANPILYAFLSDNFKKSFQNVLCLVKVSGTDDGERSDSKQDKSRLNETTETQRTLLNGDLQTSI
Chain of Somatostatin receptor type 4 (P31391 whole entry): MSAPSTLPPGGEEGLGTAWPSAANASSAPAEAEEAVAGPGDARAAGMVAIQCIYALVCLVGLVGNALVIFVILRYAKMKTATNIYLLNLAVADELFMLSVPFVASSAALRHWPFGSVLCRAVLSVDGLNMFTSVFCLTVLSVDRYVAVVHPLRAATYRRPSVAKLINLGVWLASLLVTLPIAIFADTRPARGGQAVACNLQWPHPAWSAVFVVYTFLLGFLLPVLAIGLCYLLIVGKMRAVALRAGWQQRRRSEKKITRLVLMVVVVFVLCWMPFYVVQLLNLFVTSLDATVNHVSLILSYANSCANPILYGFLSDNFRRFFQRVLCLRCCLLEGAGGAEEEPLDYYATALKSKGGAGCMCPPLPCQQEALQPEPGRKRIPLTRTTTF
Chain of Somatostatin receptor type 5 (P35346 whole entry): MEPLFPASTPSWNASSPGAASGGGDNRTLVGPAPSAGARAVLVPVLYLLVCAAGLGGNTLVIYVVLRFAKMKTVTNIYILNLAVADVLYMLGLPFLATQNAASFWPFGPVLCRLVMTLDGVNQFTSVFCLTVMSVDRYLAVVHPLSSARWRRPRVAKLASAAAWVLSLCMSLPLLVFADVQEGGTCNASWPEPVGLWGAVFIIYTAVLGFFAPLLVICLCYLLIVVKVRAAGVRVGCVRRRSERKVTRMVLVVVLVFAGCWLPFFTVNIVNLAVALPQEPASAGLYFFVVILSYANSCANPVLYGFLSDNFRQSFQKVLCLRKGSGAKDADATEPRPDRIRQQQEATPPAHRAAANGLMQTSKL
Chain of Somatostatin receptor type 3 (P32745 whole entry): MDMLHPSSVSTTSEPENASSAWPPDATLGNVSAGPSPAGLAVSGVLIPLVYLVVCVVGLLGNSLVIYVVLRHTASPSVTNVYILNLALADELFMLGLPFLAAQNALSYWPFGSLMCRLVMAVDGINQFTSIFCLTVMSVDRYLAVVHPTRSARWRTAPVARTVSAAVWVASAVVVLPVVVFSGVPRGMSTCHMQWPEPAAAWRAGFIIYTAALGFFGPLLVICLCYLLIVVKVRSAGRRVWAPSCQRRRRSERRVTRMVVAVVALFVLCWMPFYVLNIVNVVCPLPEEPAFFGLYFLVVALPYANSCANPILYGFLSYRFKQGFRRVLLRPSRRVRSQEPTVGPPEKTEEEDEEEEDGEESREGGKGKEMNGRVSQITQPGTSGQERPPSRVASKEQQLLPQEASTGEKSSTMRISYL

Usually IC50 stands for the point on the concentration scale where inhibition reaches its midpoint. Low values mean greater potency in that assay, high ones weaker potency in that assay. Regarding `COC[C@H]1O[C@@H](OCc2ccc3ccccc3c2)[C@H](NC(=O)CCCN=C(N)N)[C@@H](OCc2ccc(Cl)cc2)[C@@H]1O`, the IC50 in assay [1] was 1750 nM.
In the case of `CS[C@@H]1O[C@H](COCc2ccccc2)[C@@H](O)[C@@H](OCc2ccc3ccccc3c2)[C@H]1NC(=O)CCN`, the IC50 in assay [2] stood at 660 nM.
By Ki is commonly meant a dissociation constant, usually derived from enzyme kinetics or from competition with a known ligand. The low end stands for higher affinity, the high end for lower affinity. In assay [1], `COC[C@H]1OC(OCc2ccc3ccccc3c2)[C@H](NC(=O)CN=C(N)N)[C@@H](OCc2ccc(Cl)cc2)[C@@H]1O` (some centres undefined) yielded a Ki of 6600 nM.
In assay [1], `COC[C@H]1OC(OCc2ccc(Cl)cc2)[C@H](NC(=O)CCCN=C(N)N)[C@@H](OCc2ccc(Cl)cc2)[C@@H]1O` (some centres undefined) gave a Ki of 1200 nM.
Consider `COC[C@H]1OC(OCc2ccc3ccccc3c2)[C@H](NC(=O)CCCN=C(N)N)[C@@H](OCc2ccc3ccccc3c2)[C@@H]1O` (some centres undefined), for which the affinity in assay [1], expressed as Ki, was 5100 nM. Compared with the last molecule, the Ki is about 4.2-fold higher.
For the molecule `COC[C@H]1O[C@H](OCc2ccc(Cl)cc2)[C@H](NC(=O)CCCN=C(N)N)[C@@H](OCc2ccc3ccccc3c2)[C@@H]1O`, the IC50 in assay [1] amounted to 450 nM.
For the molecule `COC[C@H]1O[C@@H](OCCc2ccccc2)[C@H](NC(=O)CCCN)[C@@H](OCc2ccc3ccccc3c2)[C@@H]1O`, the IC50 is > 10000 nM in assay [3]; 3320 nM in assay [4]; 1320 nM in assay [5]; > 10000 nM in assay [2]; 180 nM in assay [6].
For `COC[C@H]1O[C@@H](OCc2ccc3ccccc3c2)[C@H](NC(=O)CCCN)[C@@H](OCc2ccc(Cl)cc2)[C@@H]1O`, the IC50 is > 10000 nM in assay [3], > 10000 nM in assay [4], > 10000 nM in assay [2] and 50 nM in assay [6].
As for `COC[C@H]1O[C@H](OCCc2ccccc2)[C@H](NC(=O)CCCN)[C@H](OCc2ccc3ccccc3c2)[C@@H]1O`, the IC50 was > 10000 nM in assay [3]; 6100 nM in assay [4]; 8400 nM in assay [5]; > 10000 nM in assay [2]; 200 nM in assay [6].
Consider `COC[C@H]1OC(OCc2ccc3ccccc3c2)[C@H](NC(=O)CCN=C(N)N)[C@@H](OCc2ccc3ccccc3c2)[C@@H]1O` (some centres undefined), for which, in assay [1], the Ki came to 6300 nM.
Take `COC[C@H]1OC(OCCc2ccccc2)[C@H](NC(=O)CCN)C(OCc2ccc3ccccc3c2)[C@@H]1O` (some centres undefined): the IC50 in assay [6] came out at 160 nM.
In assay [1], `COC[C@H]1OC(OCc2ccc3ccccc3c2)[C@H](NC(=O)CCCN=C(N)N)[C@@H](OCc2ccc(Cl)cc2)[C@@H]1O` (some centres undefined) returned a Ki of 1800 nM. This lies in the single-digit micromolar range.
On to `CS[C@@H]1O[C@H](COCc2ccccc2)[C@@H](O)[C@@H](OCc2ccc3ccccc3c2)[C@H]1NC(=O)CCN=C(N)N`, for which the IC50 in assay [2] was 180 nM. That is a sub-micromolar value.
Consider `COC[C@H]1O[C@@H](OCc2ccc(Cl)cc2)[C@H](NC(=O)CCCN=C(N)N)[C@@H](OCc2ccc3ccccc3c2)[C@@H]1O`, for which the IC50 in assay [7] is > 3000 nM.
`COC[C@H]1O[C@H](OCc2ccc(Cl)cc2)[C@H](NC(=O)CCCN=C(N)N)[C@@H](OCc2ccc(Cl)cc2)[C@@H]1O` displayed an IC50 in assay [1] of 120 nM.
Regarding `COC[C@H]1O[C@@H](OCc2ccc3ccccc3c2)[C@H](NC(=O)CCN)[C@@H](OCc2ccc3ccccc3c2)[C@@H]1O`, the half-inhibitory concentration (IC50) was determined as 2800 nM in assay [3]; 650 nM in assay [4]; 380 nM in assay [5]; 4000 nM in assay [2]; 20 nM in assay [6].
In the same order, the values of `CS[C@@H]1O[C@H](COCc2ccc(Cl)cc2)[C@@H](O)[C@@H](OCc2ccc3ccccc3c2)[C@H]1NC(=O)CCN` are 9590 nM, 980 nM, 6330 nM, 430 nM and 6000 nM.
Consider `COC[C@H]1O[C@H](OCc2ccc3ccccc3c2)[C@H](NC(=O)CCCN=C(N)N)[C@@H](OCc2ccc3ccccc3c2)[C@@H]1O`, for which the IC50 in assay [1] was 1160 nM.
For `COC[C@H]1O[C@H](OCc2ccc3ccccc3c2)[C@H](NC(=O)CCCN=C(N)N)[C@@H](OCc2ccc(Cl)cc2)[C@@H]1O`, the IC50 in assay [1] was 920 nM. The IC50 values of the last two molecules are within 1.5-fold of each other.
Turning to `CS[C@@H]1O[C@H](COCc2ccc3ccccc3c2)[C@@H](O)[C@@H](OCc2ccc3ccccc3c2)[C@H]1NC(=O)CCN`, the IC50 in assay [2] amounted to 440 nM.
In turn, `COC[C@H]1O[C@H](OCCc2ccccc2)[C@H](NC(=O)CCCN=C(N)N)[C@@H](OCc2ccc(Cl)cc2)[C@@H]1O` returned an IC50 in assay [1] of 540 nM.
Same read-out and setting: in the case of `COC[C@H]1O[C@@H](OCc2ccc(Cl)cc2)[C@H](NC(=O)CCCN=C(N)N)[C@@H](OCc2ccc(Cl)cc2)[C@@H]1O` it was 1660 nM.
`CS[C@@H]1O[C@H](COCc2ccc(Cl)cc2)[C@@H](O)[C@@H](OCc2ccc3ccccc3c2)[C@H]1NC(=O)CCCN=C(N)N` came in with an IC50 in assay [2] of 720 nM.
`COC[C@H]1OC(OCCc2ccccc2)[C@H](NC(=O)CCCN=C(N)N)[C@@H](OCc2ccc(Cl)cc2)[C@@H]1O` (some centres undefined): in assay [1], affinity was put at a Ki of 3500 nM.
On to `COC[C@H]1O[C@H](OCc2ccc3ccccc3c2)[C@H](NC(=O)CCCN)[C@H](OCc2ccc(Cl)cc2)[C@@H]1O`, for which the IC50 in assay [3] was > 10000 nM; in assay [4] it was > 10000 nM; in assay [5] it was 500 nM; in assay [2], > 10000 nM; in assay [6] it was 70 nM.
The molecule `COC[C@H]1OC(OCc2ccc(Cl)cc2)[C@H](NC(=O)CCCN=C(N)N)[C@@H](OCc2ccc3ccccc3c2)[C@@H]1O` (some centres undefined) yielded a Ki in assay [1] of 2600 nM.

The values are drawn from ChEMBL document CHEMBL1250479, “Biological diversity from a structurally diverse library: systematically scanning conformational space using a pyranose scaffold” (J Med Chem, 2010).
